Test results taken from ChEMBL document CHEMBL4765233, “From Lead to Drug Candidate: Optimization of 3-(Phenylethynyl)-1H-pyrazolo[3,4-d]pyrimidin-4-amine Derivatives as Agents for the Treatment of Triple Negative Breast Cancer” (J Med Chem, 2016).
The source made the active and inactive calls. No cut-off for these calls is given here.

Key:
[1] = Toxicity against SCID mouse xenografted with human MDA-MB-231 cells assessed as change in body weight at 10 mg/kg, iv administered weekly for 21 days and measured every 3 days; type: organism-based; settings: in vivo, 504 h, time 21 day
Procedure, shortened: (§1)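 Exponential-phase cells washed and injected subcutaneously (5 × 10^6 cells in 100 μL) into 5–6-week SCID mice. At 150–200 mm3, mice randomised to groups of 6. Oral dosing daily in water with 25% PEG400 and 5% DMSO; paclitaxel 10 mg/kg weekly by tail vein. Body weight measured every 3 days and side effects checked daily.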

[2] = Toxicity against SCID mouse xenografted with human MDA-MB-435 cells assessed as change in body weight at 10 mg/kg, iv administered weekly for 21 days and measured every 3 days; type: organism-based; settings: in vivo, 504 h, time 21 day; procedure, shortened: as §1
[3] = test system: MDA-MB-435 (Homo sapiens); test: Antitumor activity against human MDA-MB-435 cells xenografted in SCID mouse assessed as tumor growth inhibition at 10 mg/kg, iv administered weekly for 21 days and measured every 3 days; settings: time 21.0 day
[4] = test system: MDA-MB-231; test: Antitumor activity against human MDA-MB-231 cells xenografted in SCID mouse assessed as tumor growth inhibition at 10 mg/kg, iv administered weekly for 21 days and measured every 3 days; type: functional, organism-based; settings: time 21.0 day
Procedure, shortened: (§2)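 SCID mice (5−6 weeks) injected subcutaneously with 100 μL of cells at 5 × 10^7/mL. At 150−200 mm3 mice randomized, 6 per group. Oral compounds given in water with 25% PEG400 plus 5% DMSO; paclitaxel given 10 mg/kg/week iv. Tumor volume a×b²/2 and body weight measured every 3 days. Inhibition rate (c−d)/c×100% against vehicle control.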

[5] = test system: MDA-MB-435; test: Antiproliferative activity against human MDA-MB-435 cells assessed as reduction in cell viability incubated for 72 hrs by MTT assay; type: functional, cell-based; settings: MDA-MB-435, 72 h
Procedure, shortened: (§3)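 MTT viability assay. ATCC cell lines were grown in designated medium with 10% FBS at 37 °C, 5% CO2. Cells seeded at 1500−30000 per well and incubated 24 h, then exposed to compound (0−10 μg/mL) for 72 h. MTT added for 2−4 h. Formazan dissolved in DMSO (adherent) or acidified SDS overnight (suspension), absorbance read at 570 nm. Triplicates; IC50 calculated.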

[6] = test system: HepG2; test: Antiproliferative activity against human HepG2 cells assessed as reduction in cell viability incubated for 72 hrs by MTT assay; type: ADME, cell-based; settings: HepG2, 72 h
[7] = test system: MDA-MB-231; test: Antiproliferative activity against human MDA-MB-231 cells assessed as reduction in cell viability incubated for 72 hrs by MTT assay; type: functional, cell-based; settings: MDA-MB-231, 72 h; procedure, shortened: as §3
[8] = biological target: Voltage-gated inwardly rectifying potassium channel KCNH2 (Homo sapiens, UniProt Q12809); test: Inhibition of human ERG expressed in CHO cells at -80 mV holding potential by automated Qpatch electrophysiological assay
[9] = Toxicity in SCID mouse xenografted with MDA-MB-231 cells assessed as change in body weight at 40 mg/kg, po qd for 15 days and measured every 3 days; type: organism-based; settings: in vivo, 360 h, dose 40 mg/kg/day, time 15 day
[10] = Toxicity in SCID mouse xenografted with MDA-MB-231 cells assessed as animal death at 40 mg/kg, po qd for 15 days; type: organism-based; settings: in vivo, dose 40 mg/kg/day, time 15 day, read-out: Activity
[11] = test system: MDA-MB-231; test: Antitumor activity against human MDA-MB-231 cells xenografted in SCID mouse assessed as tumor growth inhibition at 40 mg/kg, po qd for 15 days and measured every 3 days; type: functional; settings: MDA-MB-231, po, 360 h, time 15 day; procedure, shortened: as §2
[12] = Toxicity in SCID mouse xenografted with MDA-MB-231 cells assessed as animal death at 20 mg/kg, po qd for 15 days; type: organism-based; settings: in vivo, dose 20 mg/kg/day, time 15 day, read-out: Activity
[13] = test system: MDA-MB-231; test: Antitumor activity against human MDA-MB-231 cells xenografted in SCID mouse assessed as tumor growth inhibition at 20 mg/kg, po qd for 15 days and measured every 3 days; settings: MDA-MB-231, po, 360 h, read-out: INH
[14] = Toxicity in SCID mouse xenografted with MDA-MB-231 cells assessed as change in body weight at 20 mg/kg, po qd for 15 days and measured every 3 days; type: organism-based; settings: in vivo, 360 h, dose 20 mg/kg/day, time 15 day
[15] = Cmax in Sprague-Dawley rat at 10 mg/kg, po administered via gavage by LC-MS analysis; type: ADME, organism-based; set-up: route oral, dose 10 mg/kg; settings: in vivo
[16] = AUC (0 to t) in Sprague-Dawley rat at 10 mg/kg, po administered via gavage by LC-MS analysis; type: ADME, organism-based; set-up: dose 10 mg/kg; settings: in vivo
[17] = AUC (0 to infinity) in Sprague-Dawley rat at 10 mg/kg, po administered via gavage by LC-MS analysis; type: ADME, organism-based; set-up: time infinity, route oral, dose 10 mg/kg; settings: in vivo
[18] = Tmax in Sprague-Dawley rat at 10 mg/kg, po administered via gavage by LC-MS analysis; type: ADME, organism-based; settings: in vivo
[19] = Half-life in Sprague-Dawley rat at 10 mg/kg, po administered via gavage by LC-MS analysis; type: ADME, organism-based; settings: in vivo

Sequence of Voltage-gated inwardly rectifying potassium channel KCNH2 (Q12809 whole entry): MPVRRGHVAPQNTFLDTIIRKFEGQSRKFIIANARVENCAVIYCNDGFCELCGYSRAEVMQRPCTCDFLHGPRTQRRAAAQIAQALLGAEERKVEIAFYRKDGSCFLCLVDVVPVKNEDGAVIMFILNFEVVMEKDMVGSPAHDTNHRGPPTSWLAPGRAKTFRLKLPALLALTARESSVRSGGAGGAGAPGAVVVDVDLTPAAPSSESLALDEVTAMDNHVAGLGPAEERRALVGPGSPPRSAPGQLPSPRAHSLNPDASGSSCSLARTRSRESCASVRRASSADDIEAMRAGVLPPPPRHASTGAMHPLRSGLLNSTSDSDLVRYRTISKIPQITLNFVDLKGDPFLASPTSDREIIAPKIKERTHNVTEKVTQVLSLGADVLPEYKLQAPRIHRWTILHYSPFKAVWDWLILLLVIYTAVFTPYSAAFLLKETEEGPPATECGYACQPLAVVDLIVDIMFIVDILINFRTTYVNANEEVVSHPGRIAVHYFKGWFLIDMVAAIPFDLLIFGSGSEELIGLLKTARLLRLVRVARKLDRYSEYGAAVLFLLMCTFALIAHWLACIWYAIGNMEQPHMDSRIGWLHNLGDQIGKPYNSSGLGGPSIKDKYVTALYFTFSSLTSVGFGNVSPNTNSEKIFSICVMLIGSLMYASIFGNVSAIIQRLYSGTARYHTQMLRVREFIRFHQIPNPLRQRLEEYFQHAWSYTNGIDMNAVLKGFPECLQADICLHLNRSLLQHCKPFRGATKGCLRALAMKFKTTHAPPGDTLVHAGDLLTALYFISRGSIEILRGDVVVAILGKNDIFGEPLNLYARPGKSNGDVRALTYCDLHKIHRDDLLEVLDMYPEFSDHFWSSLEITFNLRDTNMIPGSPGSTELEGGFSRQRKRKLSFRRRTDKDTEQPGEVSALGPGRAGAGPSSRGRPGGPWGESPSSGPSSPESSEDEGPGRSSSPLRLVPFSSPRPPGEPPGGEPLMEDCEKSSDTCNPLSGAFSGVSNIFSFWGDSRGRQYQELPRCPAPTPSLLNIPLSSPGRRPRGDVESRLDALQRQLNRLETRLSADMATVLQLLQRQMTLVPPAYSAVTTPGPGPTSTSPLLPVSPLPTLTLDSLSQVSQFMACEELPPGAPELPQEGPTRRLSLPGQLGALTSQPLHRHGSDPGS

SMILES | IC50 [5] [nM] | IC50 [6] [µM] | IC50 [7] [nM] | IC50 [8] [µM] | Activity [9] [%] | mortality at 360 h [10] [%] | inhibition in vivo at 40 mg/kg/day [11] [%] | mortality at 360 h [12] [%] | inhibition in vivo at 20 mg/kg/day [13] [%] | Activity [14] [%] | other results
CC(=O)O[C@H]1C(=O)[C@@]2(C)[C@H]([C@H](OC(=O)c3ccccc3)[C@]3(O)C[C@H](OC(=O)[C@H](O)[C@@H](NC(=O)c4ccccc4)c4ccccc4)C(C)=C1C3(C)C)[C@]1(OC(C)=O)CO[C@@H]1C[C@@H]2O [PACLITAXEL] |  |  |  |  |  |  |  |  |  |  | Activity [1]: Non-Toxic; Activity [2]: Non-Toxic; Activity [3]: Active; Activity [4]: Active
Cc1ccc(NC(=O)c2cccc(C(F)(F)F)c2)cc1C#Cc1nn(C[C@H](C)CO)c2ncnc(N)c12 | 10 | > 10 | 10 | > 30 | -8.2 | 0 | 77.3 |  |  |  | 
Cc1ccc(NC(=O)c2cccc(C(F)(F)F)c2)cc1C#Cc1nn([C@H]2CC[C@@H](O)CC2)c2ncnc(N)c12 |  | 7.9 |  |  |  |  |  | 0 | 70.2 | -2 | 
Cc1ccc(NC(=O)c2cccc(C(F)(F)F)c2)cc1C#Cc1nn([C@H]2CC[C@H](O)CC2)c2ncnc(N)c12 |  |  |  |  | 3.1 | 0 | 89.1 | 0 | 79.6 | 3.5 | Cmax [15]: 128 ng/mL; AUC(0-t) [16]: 960 ng·h/mL; AUC(0-inf) [17]: 976 ng·h/mL; Tmax [18]: 6 h; half-life [19]: 282 min
Cc1ccc(NC(=O)c2ccc(Cl)c(C(F)(F)F)c2)cc1C#Cc1nn(C[C@H](C)CO)c2ncnc(N)c12 | 323 | > 10 | 17 | > 30 |  |  |  |  |  |  | 
